How the values were obtained:
[1] = molecular target: T1, Type-1 angiotensin II receptor (Bos taurus, UniProt P25104); test: Inhibition of specific binding of [125 I ] Angiotensin-II (0.2 nM) to bovine adrenal cortex; format: tissue-based
T1 sequence (P25104 whole entry): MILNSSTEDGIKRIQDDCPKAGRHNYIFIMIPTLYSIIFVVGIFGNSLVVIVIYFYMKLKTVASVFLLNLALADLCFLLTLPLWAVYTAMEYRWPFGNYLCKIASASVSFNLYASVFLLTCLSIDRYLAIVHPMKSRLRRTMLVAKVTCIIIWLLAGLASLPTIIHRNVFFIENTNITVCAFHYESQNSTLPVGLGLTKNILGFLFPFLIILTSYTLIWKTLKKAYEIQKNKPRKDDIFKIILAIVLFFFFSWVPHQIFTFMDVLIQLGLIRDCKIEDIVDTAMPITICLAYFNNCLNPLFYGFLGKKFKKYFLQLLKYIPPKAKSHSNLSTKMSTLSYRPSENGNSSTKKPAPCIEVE

Oryctolagus cuniculus = species: Oryctolagus cuniculus; test: Concentration required for inhibition of Angiotensin-II induced rabbit aorta strips contraction; format: functional
How it was run: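 Isolated rabbit aortic strips contracted with AII (10 nM); test compound inhibition measured from concentration-inhibition curves, n = 6-8; IC50 is the concentration halving the AII-induced contraction.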

Rattus norvegicus [2] = test: Percent inhibition of the Angiotensin-II (0.1micro g/kg, iv) induced pressor response after 3 hours of administration (10 mg/kg po) in rats; format: functional
How it was run: (§1)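 Conscious male Sprague-Dawley rats dosed orally with test compound; pressor response to AII challenge (0.1 µg/kg iv) measured at 3 and 7 h after dosing and expressed as percent inhibition. Duplicate experiments, with n = 3 for some compounds; variation in % inhibition under 30%.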

Rattus norvegicus [3] = test: Percent inhibition of the Angiotensin-II (0.1micro g/kg, iv) induced pressor response after 7 hours of administration (10 mg/kg po) in rats; format: functional; how it was run: as §1
[4] = molecular target: T2, Angiotensin II receptor (Rattus norvegicus) (UniProt P29089+P25095+P35351); test: Percent inhibition of the Angiotensin-II (0.1micro g/kg, iv) induced pressor response after 7 hours of administration (3 mg/kg po) in rats; format: functional, organism-based; how it was run: as §1
[5] = molecular target: T2, Angiotensin II receptor (Rattus norvegicus); test: Percent inhibition of the Angiotensin-II (0.1ug/kg, iv) induced pressor response after 3 hours of administration (3 mg/kg po) in rats; format: functional, organism-based; how it was run: as §1
[6] = molecular target: T2, Angiotensin II receptor (Rattus norvegicus); test: Percent inhibition of the Angiotensin-II (0.1ug/kg, iv) induced pressor response after 7 hours of administration (1 mg/kg po) in rats; format: functional, organism-based; how it was run: as §1
[7] = molecular target: T2, Angiotensin II receptor (Rattus norvegicus); test: Percent inhibition of the Angiotensin-II (0.1ug/kg, iv) induced pressor response after 3 hours of administration (1 mg/kg po) in rats; format: functional, organism-based; how it was run: as §1
Rattus norvegicus [8] = test: Percent inhibition of the Angiotensin-II (0.1micro g/kg, iv) induced pressor response after 7 hours of administration (1 mg/kg po) in rat; format: functional; how it was run: as §1
Rattus norvegicus [9] = test: Percent inhibition of the Angiotensin-II (0.1 micro g/kg, iv) induced pressor response after 3 hours of administration (3 mg/kg po) in rats; format: functional; how it was run: as §1
Rattus norvegicus [10] = test: Percent inhibition of the Angiotensin-II (0.1micro g/kg, iv) induced pressor response after 7 hours of administration (1 mg/kg po) in rats.; format: functional; how it was run: as §1
Rattus norvegicus [11] = test: Percent inhibition of the Angiotensin-II (0.1micro g/kg, iv) induced pressor response after 7 hours of administration (1 mg/kg po) in rats; format: functional; how it was run: as §1
Rattus norvegicus [12] = test: Percent inhibition of the Angiotensin-II (0.1 micro g/kg, iv) induced pressor response after 7 hours of administration (1 mg/kg po) in rats; format: functional; how it was run: as §1

| SMILES | IC50 [1] [nM] | inhibition [4] [%] | inhibition [5] [%] | inhibition [6] [%] | inhibition [7] [%] | other results |
| --- | --- | --- | --- | --- | --- | --- |
| CCOc1nc2cccc(C(=O)O)c2n1Cc1ccc(-c2ccccc2-c2nnn[nH]2)cc1 | 110 | 100 | 100 | 92 | 100 | IC50 (Oryctolagus cuniculus): 0.2 nM; Inhibition (Rattus norvegicus [2]): 100%; Inhibition (Rattus norvegicus [3]): 100% |
| CNCc1nc2cccc(C(=O)O)c2n1Cc1ccc(-c2ccccc2-c2nn[nH]n2)cc1 | 800 |  |  |  | 42 | Inhibition (Rattus norvegicus [8]): 50% |
| CCc1nc2cccc(C(=O)O)c2n1Cc1ccc(-c2ccccc2-c2nn[nH]n2)cc1 |  | 95 |  | 62 | 79 | Inhibition (Rattus norvegicus [9]): 96% |
| CCNc1nc2cccc(C(=O)O)c2n1Cc1ccc(-c2ccccc2-c2nn[nH]n2)cc1 |  | 100 | 100 |  | 81 | Inhibition (Rattus norvegicus [10]): 85% |
| CNc1nc2cccc(C(=O)O)c2n1Cc1ccc(-c2ccccc2-c2nn[nH]n2)cc1 |  |  |  |  | 28 | Inhibition (Rattus norvegicus [11]): 49% |
| CCCCNc1nc2cccc(C(=O)O)c2n1Cc1ccc(-c2ccccc2-c2nn[nH]n2)cc1 |  | 61 | 52 |  | 38 | Inhibition (Rattus norvegicus [12]): 19% |

From ChEMBL document CHEMBL1126750, “Nonpeptide angiotensin II receptor antagonists. Synthesis and biological activity of benzimidazolecarboxylic acids” (J Med Chem, 1993)
